In the library only some 3.5% were active in any assay of this set; here they are far more common.
PRMT1 inh = PRMT1 (human) inhibition, primary screen; Q99873; recombinant PRMT1, activity-based probe fluorescence polarization; inhibition, % at 2.79 µM; actives 1.3% (n = 370,000);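 active = inhibition above about 21% made by adding two undisclosed values, limit read from the data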
TCR CD3 inh = blocks the human TCR-CD3 interaction. TAMRA-labeled TCR probe fluorescence, biochemical. inhibition, % at 9.4 µM. actives 0.37% (n = 360,000); in the data active = inhibition above about 19%;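 note: recombinant mutant TCR 2C K166C tagged with TAMRA read by polarization; 0% = receptor in buffer alone and 100% = receptor with positive control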
ABHD4 inh = ABHD4 (mouse) inhibition, primary FP screen | actives 0.54% (n = 370,000) | AID 720543 | Q8VD66 | purified mABHD4, FP-Rh probe fluorescence polarization | inhibition, % at 8.92 µM;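 active = inhibition exceeding the mean over every tested compound plus 3 SD, cut at about 30% in these data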;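 note: 0% = plate median of compound wells and 100% = S159A mutant with DMSO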
Target sequence (Q8VD66 whole entry, looked up): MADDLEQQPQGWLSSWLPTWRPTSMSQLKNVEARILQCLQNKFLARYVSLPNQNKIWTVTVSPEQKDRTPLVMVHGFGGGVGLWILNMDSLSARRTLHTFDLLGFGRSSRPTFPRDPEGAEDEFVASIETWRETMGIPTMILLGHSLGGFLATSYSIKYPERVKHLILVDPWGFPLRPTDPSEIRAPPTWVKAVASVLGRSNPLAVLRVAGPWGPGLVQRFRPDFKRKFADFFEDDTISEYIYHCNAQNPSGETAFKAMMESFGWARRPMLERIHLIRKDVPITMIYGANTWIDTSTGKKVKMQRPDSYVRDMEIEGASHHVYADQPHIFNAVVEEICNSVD
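assay system = mABHD4 protein | compound dosing = single nominal dose of 8.92 µM, 0.89% DMSO final | read-out basis = percent inhibition of probe binding, normalized to plate controls | schedule = Enzyme–compound pre-incubation 45 min, then probe 60 min, both 25 °C | detection = fluorescence polarization, excitation 525 nm, emission 598 nm, BODIPY TMR filters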
HTRA1 inhibitor = HTRA1 (human) protease inhibition. actives 0.5% (n = 340,000). AID 504803. inhibition, % at 5.96 µM. recombinant HTRA1, FP-rhodamine activity-based probe, fluorescence polarization. Q92743; in the data active = inhibition above about 36%;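 note: 0% = enzyme with DMSO and 100% = wells lacking enzyme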
rCAG RNA binder = r(CAG) repeat RNA binding; inhibition, % at 3 µM; TO-PRO-1 dye displacement fluorescence; actives 1.3% (n = 370,000);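 active = inhibition above the plate cutoff, the mean of all test compounds on that plate plus 3 SD, cut at about 35% in these data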;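 note: 0% = DMSO alone and 100% = 100 µM mitoxantrone as full dye displacement; higher means more dye released from RNA so lower well fluorescence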
SIAE inh = blocks human sialic acid acetylesterase. Q9HAT2. SIAE FP-Rh probe binding, fluorescence polarization. inhibition, % at 9.66 µM. actives 0.69% (n = 370,000);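 active = inhibition above a cutoff: mean of compounds within the control limits plus 3 SD of those, cut at about 17% in these data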;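 note: 0% = plate median of compound wells and 100% = probe without SIAE protein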
rCAG binder conf = r(CAG) RNA repeat binding, confirmation; inhibition, % at 3 µM; TO-PRO-1 dye displacement fluorescence; actives 70% (n = 4,300); shares compounds with rCAG RNA binder; AID 652065;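 active = inhibition above a per-plate cutoff, the mean inhibition of sample wells plus 3 SD, cut at about 35% in these data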;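 note: loss of TO-PRO-1 fluorescence as compound displaces dye from 1x1 AA loop RNA; 0% = DMSO only wells and 100% = 100 µM mitoxantrone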
dCAG dye counter = DNA CAG dye complex inhibition counter-screen | inhibition, % at 3 µM | shares compounds with rCAG RNA binder | actives 94% (n = 4,300) | d(CAG) DNA oligo TO-PRO-1 dye displacement, fluorescence | AID 652068;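 active = inhibition above its plate's cutoff, the mean test-well inhibition plus 3 SD, cut at about 4.8% in these data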;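 note: 0% = DNA dye mix with DMSO and 100% = 100 µM mitoxantrone; hits displace the dye from DNA and so lower well fluorescence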
DNA CAG DR = disrupts DNA CAG TO-PRO-1 complex in dose response; shares compounds with rCAG RNA binder; DNA CAG/GTC duplex TO-PRO-1 dye displacement fluorescence; IC50, µM; actives 20% (n = 250); in the data active = IC50 below about 10 µM
The depositor's hits bear a star; i = inactive; . = no result shown.

SMILES	PRMT1 inh	TCR CD3 inh	ABHD4 inh	HTRA1 inhibitor	rCAG RNA binder	SIAE inh	rCAG binder conf	dCAG dye counter	others
Cn1c2ccccc2c2cc(/C=C(\NC(=O)c3ccccc3)C(=O)O)ccc21	2	5	4	-1	37*	-4	26	8.0*
CCN(c1cc(C)cc(C)c1)S(=O)(=O)c1nnc(NC(=O)c2ccco2)s1	6	-11	-7	-9	39*	-2	38*	10*
COc1cc(C(=O)NC(CCSC)C(=O)OCC(=O)C(C)(C)C)cc(OC)c1OC (stereo unspecified)	-6	-1	-3	-6	-7	-5	.	.
O=C(NN=Cc1c(F)cccc1F)c1ccccc1NS(=O)(=O)c1cccs1	-2	9	0	2	38*	3	21	4.6*
O=S1(=O)c2ccc(N3CC[C@H](O)C3)cc2O[C@H]2CCN1C2	3	.	8	.	4	1	.	.
CCC1=NN(C(=O)c2ccc(Cl)cc2)C(O)(c2ccc(C)cc2)C1 (stereo unspecified)	1	12	-2	10	1	3	.	.
CC(C)c1ccc(-c2csc(NC(=O)c3cccs3)c2C(=O)O)cc1	4	0	3	-40	83*	-4	77*	33*	DNA CAG DR=7.8*
COc1ccc(Cc2nnc(SCC(=O)Nc3c(C)cccc3C)[nH]c2=O)cc1	5	5	3	2	8	14	.	.
COc1ccc(CCNC(=O)Cn2nc(-c3ccccc3)ccc2=O)cc1	6	.	5	.	-1	-7	.	.
O=C(CCc1c[nH]c2ccccc12)NC(Cc1ccccc1)C(=O)O (stereo unspecified)	-4	6	-1	7	36*	4	4	1
O=C(c1cncnc1)N1CCC(n2nnc3ncccc32)CC1	-4	.	-1	.	0	1	.	.
O=C(O)C1CC=CCC1C(=O)Nc1ccc(S(=O)(=O)N2CCCc3ccccc32)cc1 (stereo unspecified)	-1	-12	-13	-10	36*	-4	37*	9.1*
O=C(Nc1ccccc1)c1cc(Cl)nc2ccccc12	3	-4	3	-13	-2	-3	.	.
COc1ccc(C(=O)C(=NN)c2ccccc2)cc1	-3	1	3	-6	2	-5	.	.
COc1ccccc1/C=C1\SC(=S)N(CCC(=O)Nc2ccc(C(=O)O)c(O)c2)C1=O	1	5	-89	-86	91*	-39	85*	59*
COc1ccccc1N1CCN(C(=O)Cc2c(C(=O)O)[nH]c3ccc(Cl)cc23)CC1	-3	3	0	8	39*	5	42*	11*
COc1ccccc1NC(=O)Nc1nc(C(N)CCc2ccccc2)cs1 (stereo unspecified)	-5	-11	-10	.	22	-1	.	.
Cc1cc2nc(-c3cccc(Br)c3)c(Cc3cccc(Cl)c3)n2c(C)c1Br	-1	4	-58	.	40*	-12	12	5.9*
COc1cc(/C=C2\SC(=S)N(C(Cc3ccccc3)C(=O)O)C2=O)ccc1O (stereo unspecified)	13	-89	-211	-166	45*	-153	34	7.9*
CC(C)CN1C(=O)C[C@@]2(C(=O)N(C)c3ccc(NC(=O)C(C)(C)C)cc32)C1c1ccccc1 (stereo partly specified)	-1	.	7	.	-1	11	.	.
O=C(N[C@H](Cc1ccccc1)C(=O)N1CCN(c2ccc(Cl)cn2)CC1)[C@H]1O[C@@H](n2ccc(=O)[nH]c2=O)[C@H](O)[C@@H]1O	-5	1	-2	.	1	14	.	.
CC(=O)c1cc(-c2ccc3c(c2)OCO3)c(=O)n2c1CCC2	-1	.	3	.	1	2	.	.
CCCCCCCCN1C(=O)[C@@H](CC(=O)N2CCCCC2)C[C@@]2(C(=O)OC)C1=C[C@H](C(C)C)O[C@@H]2C1CC1	1	.	6	.	6	0	.	.
Clc1ccc(-c2nnnn2-c2ccc(Cl)cc2)cc1	-1	-6	-5	.	-3	-2	.	.
